Sampled rows, rich in hits. Any-hit rate of the full collection: about 4.3%.
ALR inh: human ALR oxidase inhibition via reduced H2O2; P55789; actives 3.8% (n = 290,000); purified ALR, DTT oxidation, H2O2 HRP-luminol luminescence; inhibition, % (no concentration beside the values);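 active means mean replicate inhibition above about 79%, with every replicate also reaching it, limit read from the data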
Rin1 Abl inh: human Rin1-Abl interaction inhibition. TR-FRET Rin1/Abl binding, biochemical. inhibition, % at 7.35 µM. actives 0.4% (n = 360,000); in the data active means inhibition above about 5%, passing the limit was not always enough
UBC9 SUMO inh: inhibitors of human SUMOylation (UBC9). P63279. HTRF SUMOylation assay, SAE1/SAE2 + UBC9, in vitro. inhibition, % at 35 µM. actives 0.36% (n = 290,000). AID 2006; in the data active means inhibition above about 50%, passing the limit was not always enough
UBC13 inh: blocks human UBC13 polyubiquitin chain formation | inhibition, % at 20 µM | actives 0.47% (n = 330,000) | TR-FRET | P61088; in the data active means inhibition above about 45%, passing the limit was not always enough
RBBP9 inh: blocks human serine hydrolase RBBP9; inhibition, % at 7.94 µM; O75884; recombinant RBBP9, FP-Rh probe fluorescence polarization; actives 0.2% (n = 220,000); AID 1515;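 active means inhibition above the campaign mean of all tested compounds plus 3 SD, cut at about 14% in these data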;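 further: plate controls were DMSO wells with RBBP9 for no effect and wells lacking RBBP9 protein for full effect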
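Assay system: recombinant human RBBP9; Reagent: Serine-hydrolase probe FP-Rh, 375 nM pre-mixing; Doses: 7.94 µM single dose, 0.794% DMSO; Incubation: 30 min then 45 min, 25 °C; Detection: fluorescence polarization (mP), excitation 525 nm, emission 598 nm; Evaluation: percent inhibition from mP, scaled between DMSO and no-protein wells.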
PREPL inhibitor: human PREPL enzyme inhibition. recombinant PREPL, fluorescence polarization activity-based probe. AID 2751. inhibition, % at 5.96 µM. actives 0.68% (n = 320,000); in the data active means inhibition above about 43%;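 further: 0% = enzyme with DMSO and 100% = wells lacking enzyme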
* hit, by the source's call; ? = inconclusive; · = not tested or not shown.

SMILES | ALR inh | Rin1 Abl inh | UBC9 SUMO inh | UBC13 inh | RBBP9 inh | PREPL inhibitor
COc1ccc(NC2CC(=O)N(c3cccc(C)c3)C2=O)cc1 (centres undefined) | -6.4 | 0.0 | 1.3 | -6.7 | -3.1 | 4.4
Cc1ccc(Cc2c(-c3ccc(F)cc3)nc3c(C)cc(Br)cn23)cc1 | · | -1.6 | · | · | · | ·
Cn1c(CNC(=O)c2ccco2)nnc1SCC(=O)c1ccc(F)cc1 | 85.7* | 1.1 | 21.8 | -8.0 | · | -5.6
N#C/C(=C(/O)CSc1ccccn1)c1nc2ccccc2s1 | 82.2* | -2.5 | 6.3 | -20.4 | -9.2 | 17.9
O=C(OCCCN1CCOCC1)c1ccc(O)c(O)c1 | 98.7* | -1.9 | 3.8 | 1.6 | -5.3 | -5.1
Cc1nc2cc(C(=O)O)ccc2n1C1CCCCC1 | -3.5 | -4.4 | -0.4 | -9.2 | -9.4 | 3.4
CCC(=O)Nc1ccc(N2CCN(C(=O)c3ccccc3C)CC2)cc1 | -5.7 | 2.0 | -17.8 | 11.1 | -2.4 | 9.6
Cc1cc(OCc2nc3ccccc3s2)ccc1N | 98.1* | -1.7 | -3.5 | 2.8 | -6.2 | 12.2
Cc1cc(OCC(=O)Nc2sc3c(c2C#N)CC(C)(C)NC3(C)C)c(C(C)C)cc1Cl | -8.4 | -1.4 | 7.0 | 16.7 | · | 16.5
CCOC(=O)C1(C)CCN1C(=O)c1oc2ccccc2c1C (centres undefined) | · | -4.5 | · | · | · | ·
COc1ccc(OC)c(CCNC(=O)CS(=O)(=O)Cc2nc(-c3ccccc3Cl)oc2C)c1 | -8.2 | 0.2 | -2.3 | 2.5 | · | 9.6
O=C1c2cccc3c([N+](=O)[O-])ccc(c23)C(=O)N1O | 89.9* | -1.2 | -14.1 | -37.8 | · | 18.2
CCC1(C(=O)O)NC(c2cc(OC)ccc2O)C2C(=O)N(Cc3ccccc3)C(=O)C21 (centres undefined) | 86.6* | -1.1 | -0.2 | 4.5 | 1.1 | -2.2
CC(C)n1c(CN(C)c2ccccc2)nc2ccccc21 | 97.3* | -3.9 | -1.7 | 1.5 | · | -5.1
COc1c(-c2ccc(O)cc2)oc2cc(O)cc(O)c2c1=O | 97.6* | 11.2 | 9.9 | 7.3 | · | -8.7
C=CCn1c(CCC(O)COCCCCC)n[nH]c1=S (centres undefined) | 96.0* | 1.9 | -1.6 | -3.8 | -10.2 | 3.2
COc1ccc(OCCCC(=O)ON=C(N)c2ccccc2Cl)cc1 | -1.9 | 2.8 | · | 9.2 | · | 5.3
Oc1cccc(/C=N/Nc2ccc(Cl)nn2)c1 | · | -4.8 | 5.2 | -7.7 | · | 11.7
Cn1c(-c2ccccc2Br)n[nH]c1=S | 95.6* | 0.0 | · | 0.7 | -5.8 | -0.3
Cc1cc(C(=O)CCl)c(C)n1CCc1ccccc1 | 96.1* | · | 5.0 | 6.7 | 4.9 | 18.1
O=C(CCN1CCN(Cc2ccccc2)CC1)NNC(=O)c1ccc(Cl)c(Cl)c1 | · | -2.1 | · | · | · | ·
CC1=C(C(=O)NC2CC(C)(C)Cc3c2cnn3-c2cccc(F)c2)OCCO1 (centres undefined) | 96.7* | -4.2 | · | -2.3 | · | 32.7
COc1ccc(N2CCN(C(=O)Cc3ccc(OC)c(OC)c3)CC2)cc1 | 87.9* | -2.7 | 2.5 | -3.8 | · | 0.8
CN(C)Cc1ccccc1Sc1ccc(O)cc1O | 99.5* | -0.8 | 23.0 | -2.7 | 6.3 | -1.6
CC1CC(C)CN(C(=O)COC(=O)c2ccc3ccccc3n2)C1 (centres undefined) | -0.8 | 2.6 | · | -8.6 | · | 6.6
SMILES | ALR inh | Rin1 Abl inh | UBC9 SUMO inh | UBC13 inh | RBBP9 inh | PREPL inhibitor
CC1(C)Cc2c(cnn2-c2cccc(F)c2)C(NC(=O)c2ccc(=O)[nH]n2)C1 (centres undefined) | 92.4* | -0.8 | · | -1.8 | · | -4.1
O=C(Nc1ccc(O)cc1)c1ccc2c(c1)C(=O)N(Cc1ccco1)C2=O | 99.6* | 0.2 | -2.3 | 7.2 | 0.7 | 2.9
Cn1c(=O)n(Cc2ccccc2)c2ccccc21 | -11.9 | 2.0 | -1.7 | 10.4 | 3.6 | -0.2
O=C1CC2(CCN(C(=O)COc3ccc(Cl)cc3)CC2)Oc2ccccc21 | -0.8 | 1.3 | · | 1.0 | · | -4.0
CN(C)c1ccc(C(C(=O)NCC2CCCO2)N(C(=O)c2snc(C(N)=O)c2N)c2ccc3c(c2)OCO3)cc1 (centres undefined) | 7.1 | 0.1 | 4.5 | 38.1 | · | 10.4
CCOc1cc(/C=C2/N=C(C)C(C(=O)OC)=C2O)ccc1O | 99.3* | -0.7 | 1.6 | -63.1 | -0.8 | -5.7
CCOC(=O)Cc1csc(SCC(=O)N2CCN(c3ccc(OC)cc3)CC2)n1 | 87.0* | -0.2 | 16.5 | 2.8 | -11.5 | 3.7
S=C(NCCN1CCOCC1)Nc1ccc(Cl)cc1Cl | 94.7* | 0.5 | -2.9 | 6.0 | -1.1 | 11.4
Cc1ccc(NCc2ccccc2O)cc1 | ? | -0.1 | -9.1 | 2.9 | -2.1 | 2.2
CCn1c(SCC(=O)NC2CCCC2)nc2c(c1=O)SCC2 | · | -7.2 | · | · | · | ·
COc1ccccc1NS(=O)(=O)c1cc([N+](=O)[O-])ccc1N/N=C/c1c[nH]c2ccccc12 | 98.8* | -2.6 | 11.7 | -149.4 | -4.4 | 3.2
O=C(CCNS(=O)(=O)c1ccc(Br)cc1)NCC(c1cccs1)N1CCOCC1 (centres undefined) | · | -4.5 | · | · | · | ·
COc1ccccc1CCNC(=O)C(=O)NCC1OCCCN1S(=O)(=O)c1ccc(F)cc1C (centres undefined) | -10.3 | 3.9 | 8.8 | 3.4 | · | -0.9
CCn1c(=S)[nH]c2cc(C(=O)O)ccc21 | 2.4 | · | 0.7 | 5.2 | -1.8 | 0.7
CSCCC(NS(=O)(=O)c1ccc(C)cc1)C(=O)Nc1ccc(C)cn1 (centres undefined) | -3.7 | -1.6 | · | -0.6 | · | 7.6
COc1ccc(-c2csc(/C(C#N)=C(\O)CSc3nccn3C)n2)cc1OC | 86.3* | -1.0 | 12.5 | -13.9 | -4.1 | -4.1
O=C(c1cccc(NS(=O)(=O)c2ccccc2)c1)N1CCCCC1 | -6.4 | 0.8 | · | 0.5 | · | 4.5
COc1cccc(CNC(=O)C2CCN(S(=O)(=O)c3ccc4c(c3)CC(C)N4C(C)=O)CC2)c1 (centres undefined) | -5.8 | 3.6 | 13.9 | 4.8 | · | 2.4
CCc1ccc(NC(=O)C(CC)Sc2nc3cc4c(cc3c(=O)n2Cc2ccco2)OCO4)cc1 (centres undefined) | 58.1 | -0.8 | 54.1* | -9.3 | 0.7 | 6.0
N#Cc1ccc(OCC(=O)OCC(=O)Nc2ccc(N3CCOCC3)cc2)cc1 | 93.9* | 0.0 | · | -5.4 | · | 5.4
Cc1ccnc(Nc2nc(-c3ccc(O)c(O)c3)cs2)c1 | 98.3* | 5.0 | 6.3 | 0.9 | · | 19.2
CN1OC[C@@H]2CN(S(=O)(=O)c3cccc4ccccc34)[C@H](c3ccc(-c4ccccc4)cc3)C[C@@H]21 | · | 2.2 | · | · | · | ·
COc1cccc(C(C)(O)c2nc(-c3cccc(NC(C)=O)c3)cs2)c1 (centres undefined) | · | -2.0 | · | · | · | ·
CC(=O)NN1C(=O)/C(=C\c2ccc(O)cc2)SC1=S | 98.6* | -3.3 | 10.3 | -104.2 | -11.9 | -24.8
c1ccc(-c2nnc(-c3cccc(-c4nnc(-c5ccccc5)o4)c3)o2)cc1 | · | · | · | · | 5.3 | ·
CN(C)S(=O)(=O)c1ccc(NC(=O)CSc2nnc(-c3ccco3)o2)cc1 | -2.5 | 3.6 | · | -0.9 | · | 34.0
Cc1c(/C(O)=C2/C(=O)C(=O)N(Cc3cccnc3)C2c2ccccn2)cnn1-c1ccccc1 (centres undefined) | -18.4 | 1.8 | 15.7 | -4.7 | -1.9 | 8.6
Cc1ccc(-c2nc3cnccn3c2Nc2ccc3c(c2)OCO3)o1 | · | 1.3 | -4.5 | -1.9 | -1.4 | -2.9
O=C(CSc1nnc(CNC(=O)c2c(F)cccc2F)o1)Nc1ccc2c(c1)OCO2 | 98.4* | 4.7 | 7.4 | 3.1 | · | -0.7
COc1ccccc1N1CCN(S(=O)(=O)c2cnc[nH]2)CC1 | 98.0* | -2.9 | 6.4 | 3.1 | -10.3 | -6.3

Assay outcomes as filed in PubChem.
